How the values were obtained:
[1] = tested on: Human immunodeficiency virus 1; assay: Antiviral activity against HIV1 isolate 166 harboring reverse transcriptase L74V mutant gene obtained as site-directed mutant of NL4-3 by phenosense assay relative to wild type; type: functional
In short: (§1)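 Recombinant-virus PhenoSense HIV assay run on a panel of 30 NRTI-resistant HIV-1 mutants and two wild-type viruses. Each virus is tested across increasing drug concentrations to give an inhibition curve and EC50. Fold change is the test recombinant EC50 divided by the EC50 of the drug-sensitive wild-type reference virus.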

[2] = tested on: Human immunodeficiency virus 1; assay: Antiviral activity against HIV1 isolate 180 harboring reverse transcriptase K65R mutant gene obtained as site-directed mutant of NL4-3 by phenosense assay relative to wild type; type: functional; in short: as §1
[3] = tested on: Human immunodeficiency virus 1; assay: Antiviral activity against HIV1 isolate 070 harboring reverse transcriptase 65R/S68G mutant gene by phenosense assay relative to wild type; type: functional; in short: as §1
[4] = tested on: Human immunodeficiency virus 1; assay: Antiviral activity against HIV1 isolate 157 harboring reverse transcriptase L74V/M184V mutant gene by phenosense assay; type: functional, organism-based; details: Human immunodeficiency virus 1, isolate 157; in short: as §1
[5] = tested on: Human immunodeficiency virus 1; assay: Antiviral activity against HIV1 isolate 192 harboring reverse transcriptase M41L/T215Y mutant gene by phenosense assay relative to wild type; type: functional; in short: as §1
[6] = tested on: Human immunodeficiency virus 1; assay: Antiviral activity against HIV1 isolate 174 harboring reverse transcriptase M184V mutant gene obtained as site-directed mutant of NL4-3 by phenosense assay; type: functional, organism-based; details: Human immunodeficiency virus 1, isolate 174; in short: as §1
[7] = tested on: Human immunodeficiency virus 1; assay: Antiviral activity against HIV1 isolate 194 harboring reverse transcriptase M41L/T215Y/M184V mutant gene by phenosense assay; type: functional, organism-based; details: Human immunodeficiency virus 1, isolate 194; in short: as §1
[8] = tested on: Human immunodeficiency virus 1; assay: Antiviral activity against HIV1 isolate 058 harboring reverse transcriptase M41L/D67N/K70R/L210W/T215F/K219Q mutant gene by phenosense assay relative to wild type; type: functional; in short: as §1
[9] = tested on: Human immunodeficiency virus 1; assay: Antiviral activity against HIV1 isolate 061 harboring reverse transcriptase M41L/D67N/K70R/M184V/L210W/T215Y/K219E mutant gene by phenosense assay relative to wild type; type: functional; in short: as §1
[10] = tested on: Human immunodeficiency virus 1; assay: Antiviral activity against HIV1 isolate 070 harboring reverse transcriptase 65R/S68G mutant gene by phenosense assay; type: functional, organism-based; details: Human immunodeficiency virus 1, isolate 070; in short: as §1
[11] = tested on: Human immunodeficiency virus 1; assay: Antiviral activity against HIV1 isolate 071 harboring reverse transcriptase 65R/S68N/184V mutant gene by phenosense assay; type: functional, organism-based; details: Human immunodeficiency virus 1, isolate 071; in short: as §1
[12] = tested on: Human immunodeficiency virus 1; assay: Antiviral activity against HIV1 isolate 153 harboring reverse transcriptase L74V mutant gene by phenosense assay relative to wild type; type: functional; in short: as §1
[13] = tested on: Human immunodeficiency virus 1; assay: Antiviral activity against HIV1 isolate 211 harboring reverse transcriptase D67N/K70R/T215F/K219E/M184V mutant gene by phenosense assay relative to wild type; type: functional
In short: (§2)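 PhenoSense HIV recombinant virus assay: patient-derived HIV-1 with major NRTI resistance mutations tested against increasing drug concentrations to give inhibition curves. EC50 is the concentration giving 50% inhibition. Fold change is the test recombinant EC50 divided by the EC50 of a drug-sensitive wild-type reference virus. Panel of 30 NRTI-resistant isolates plus two wild-type viruses.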

[14] = tested on: Human immunodeficiency virus 1; assay: Antiviral activity against HIV1 isolate 220 harboring reverse transcriptase K70E/M184V mutant gene by phenosense assay; type: functional, organism-based; details: Human immunodeficiency virus 1, isolate 220; in short: as §2
[15] = tested on: Human immunodeficiency virus 1; assay: Antiviral activity against HIV1 isolate 063 harboring reverse transcriptase M41L/D67N/K70R/M184V/L210W/T215Y/K219E mutant gene by phenosense assay; type: functional, organism-based; details: Human immunodeficiency virus 1, isolate 063; in short: as §1
[16] = tested on: Human immunodeficiency virus 1; assay: Antiviral activity against HIV1 isolate 160 harboring reverse transcriptase S68G/V75(I/T)/F77L/Y115F/F116Y /Q151M mutant gene by phenosense assay; type: functional, organism-based; details: Human immunodeficiency virus 1, isolate 160; in short: as §1
[17] = tested on: Human immunodeficiency virus 1; assay: Antiviral activity against HIV1 isolate 203 harboring reverse transcriptase M41L/L210W/T215Y/M184V mutant gene by phenosense assay; type: functional, organism-based; details: Human immunodeficiency virus 1, isolate 203; in short: as §2
[18] = tested on: Human immunodeficiency virus 1; assay: Antiviral activity against HIV1 isolate 058 harboring reverse transcriptase M41L/D67N/K70R/L210W/T215F/K219Q mutant gene by phenosense assay; type: functional, organism-based; details: Human immunodeficiency virus 1, isolate 058; in short: as §1
[19] = tested on: Human immunodeficiency virus 1; assay: Antiviral activity against HIV1 isolate 063 harboring reverse transcriptase M41L/D67N/K70R/M184V/L210W/T215Y/K219E mutant gene by phenosense assay relative to wild type; type: functional; in short: as §1
[20] = tested on: Human immunodeficiency virus 1; assay: Antiviral activity against HIV1 isolate 067 harboring reverse transcriptase A62V/D67G/T69SVG/V75I/T215I mutant gene by phenosense assay; type: functional, organism-based; details: Human immunodeficiency virus 1, isolate 067; in short: as §1
[21] = tested on: Human immunodeficiency virus 1; assay: Antiviral activity against HIV1 isolate 162 harboring reverse transcriptase A62V/V75I/F77L/Y115F/F116Y/Q151M/M184V mutant gene by phenosense assay relative to wild type; type: functional; in short: as §1
[22] = tested on: Human immunodeficiency virus 1; assay: Antiviral activity against HIV1 isolate 160 harboring reverse transcriptase S68G/V75(I/T)/F77L/Y115F/F116Y /Q151M mutant gene by phenosense assay relative to wild type; type: functional; in short: as §1
[23] = tested on: Human immunodeficiency virus 1; assay: Antiviral activity against HIV1 isolate 217 harboring reverse transcriptase D67N/K70E/M184V mutant gene by phenosense assay relative to wild type; type: functional; in short: as §2
[24] = tested on: Human immunodeficiency virus 1; assay: Antiviral activity against HIV1 isolate 206 harboring reverse transcriptase D67N/K70R mutant gene by phenosense assay; type: functional, organism-based; details: Human immunodeficiency virus 1, isolate 206; in short: as §2
[25] = tested on: Human immunodeficiency virus 1; assay: Antiviral activity against HIV1 isolate 071 harboring reverse transcriptase 65R/S68N/184V mutant gene by phenosense assay relative to wild type; type: functional; in short: as §1
[26] = tested on: Human immunodeficiency virus 1; assay: Antiviral activity against HIV1 isolate 217 harboring reverse transcriptase D67N/K70E/M184V mutant gene by phenosense assay; type: functional, organism-based; details: Human immunodeficiency virus 1, isolate 217; in short: as §2

SMILES	fold change (FC) [1]	fold change (FC) [2]	fold change (FC) [3]	EC50 [4] [µM]	fold change (FC) [5]	EC50 [6] [µM]	EC50 [7] [µM]	fold change (FC) [8]	fold change (FC) [9]	EC50 [10] [µM]	EC50 [11] [µM]	fold change (FC) [12]	fold change (FC) [13]	EC50 [14] [µM]	EC50 [15] [µM]	EC50 [16] [µM]	EC50 [17] [µM]	EC50 [18] [µM]	fold change (FC) [19]	EC50 [20] [µM]	further results
Nc1nc(NC2CC2)c2ncn([C@H]3C=C[C@@H](CO)C3)c2n1 [ABACAVIR]	1.9	2.6	3.2	9.2	1.9	4.7	9.6	4.4	9.1	5.7	12	1.9	4.4	10	14	34	8.2	7.9	7.9	33	fold change (FC) [21]: >29; fold change (FC) [22]: 19; fold change (FC) [23]: 2.9; EC50 [24]: 2.5 µM; fold change (FC) [25]: 6.6; EC50 [26]: 5.1 µM
O=c1[nH]cnc2c1ncn2[C@H]1CC[C@@H](CO)O1 [DIDANOSINE]	1.5	2	1.7	11	1.1	6.8	10	1.6	2.1	9.2	14	1.6	1.6	9.9	11	63	8.2	8.8	2.1	22	fold change (FC) [21]: 11; fold change (FC) [22]: 12; fold change (FC) [23]: 1.3; EC50 [24]: 6.6 µM; fold change (FC) [25]: 2.6; EC50 [26]: 7.3 µM
Nc1nc(=O)n([C@@H]2CS[C@H](CO)O2)cc1F [EMTRICITABINE]	1.5	11	17	> 100	2.7	> 100	> 100	5	>63	19	> 100	1.9	>88	> 100	> 100	35	> 100	5.7	>88	30	fold change (FC) [21]: >88; fold change (FC) [22]: 30; fold change (FC) [23]: >88; EC50 [24]: 3.3 µM; fold change (FC) [25]: >88; EC50 [26]: > 100 µM

— ChEMBL document CHEMBL1629690, “Development of hexadecyloxypropyl tenofovir (CMX157) for treatment of infection caused by wild-type and nucleoside/nucleotide-resistant HIV” (Antimicrob Agents Chemother, 2010)
